Experimental data published in ChEMBL document CHEMBL5674884, “Ezh2 inhibition in Kras-driven lung cancer amplifies inflammation and associated vulnerabilities” (J Exp Med, 2018).
Active and inactive are the calls of the source.

Experiments:
[1] = target: Histone-lysine N-methyltransferase EZH2 (Mus musculus) (UniProt Q61188); test: Inhibition of Ezh2 in mouse NSCLC cells at 100 nM in presence of […] by immunoblot analysis; type: cell-based
[2] = test system: NSCLC; test: Induction of cell cycle arrest in mouse NSCLC cell infected with dox-inducible EZH2 shRNA assessed as accumulation of cells at G0/G1 phase at 100 nM in presence of […] by FACS analysis; type: functional, cell-based
Outline: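 Kras G12D/+;Trp53-/- cells carrying dox-inducible EZH2 shRNA treated with or without dox and 100 nM GSK343 for 3 d. Cells then pulsed 45 min with 10 uM BrdU and stained with anti-BrdU-FITC and propidium iodide (5 ug/ml) with RNaseA, then analyzed by FACS. Three independent experiments; Student's t test.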

[3] = test system: NSCLC; test: Inhibition of colony formation in mouse NSCLC cell expressing Kras G12D/+ at 100 nM; type: functional, cell-based
Outline: (§1)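 Kras G12D/+;Trp53-/- cells treated with 100 nM GSK343 or GSK669 for 5 d, with or without dox, then replated at 250 or 500 cells per well for colony formation under continued treatment. Cell numbers taken relative to controls; colony size quantified automatically. Three independent experiments.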

[4] = target: Histone-lysine N-methyltransferase EZH2 (Mus musculus) (UniProt Q61188); test: Inhibition of Ezh2 in mouse NSCLC cells infected with dox-inducible EZH2 shRNA assessed vinculin expression at 100 nM in presence of […] by immunoblot analysis; type: cell-based
[5] = target: Histone-lysine N-methyltransferase EZH2 (Mus musculus) (UniProt Q61188); test: Inhibition of Ezh2 in mouse NSCLC cells expressing Kras G12D/+ assessed down-regulation of H3K27me3 level at 100 nM for 120 hrs by Immunoblot analysis; type: cell-based
[6] = test system: NSCLC; test: Antiproliferative activity in mouse NSCLC cell expressing Kras G12D/+ assessed reduction in cell viability at 100 nM; type: functional, cell-based; outline: as §1
[7] = test system: A549; test: Reversal of GSK126 dependent antiinflammatory activity in human A549 cells assessed as decrease in Ccl2 level by qRT-PCR analysis; type: functional, cell-based
[8] = test system: A549; test: Reversal of GSK126 dependent antiinflammatory activity in human A549 cells assessed as decrease in Irak1 level by qRT-PCR analysis; type: functional, cell-based
[9] = test system: A549; test: Reversal of GSK126 dependent antiinflammatory activity in human A549 cells assessed as decrease in IL-6 level by qRT-PCR analysis; type: functional, cell-based
[10] = test system: A549; test: Reversal of GSK126 dependent antiinflammatory activity in human A549 cells assessed as decrease in Il1ra level by qRT-PCR analysis; type: functional, cell-based

Histone-lysine N-methyltransferase EZH2 (Mus musculus), sequence (Q61188 whole entry): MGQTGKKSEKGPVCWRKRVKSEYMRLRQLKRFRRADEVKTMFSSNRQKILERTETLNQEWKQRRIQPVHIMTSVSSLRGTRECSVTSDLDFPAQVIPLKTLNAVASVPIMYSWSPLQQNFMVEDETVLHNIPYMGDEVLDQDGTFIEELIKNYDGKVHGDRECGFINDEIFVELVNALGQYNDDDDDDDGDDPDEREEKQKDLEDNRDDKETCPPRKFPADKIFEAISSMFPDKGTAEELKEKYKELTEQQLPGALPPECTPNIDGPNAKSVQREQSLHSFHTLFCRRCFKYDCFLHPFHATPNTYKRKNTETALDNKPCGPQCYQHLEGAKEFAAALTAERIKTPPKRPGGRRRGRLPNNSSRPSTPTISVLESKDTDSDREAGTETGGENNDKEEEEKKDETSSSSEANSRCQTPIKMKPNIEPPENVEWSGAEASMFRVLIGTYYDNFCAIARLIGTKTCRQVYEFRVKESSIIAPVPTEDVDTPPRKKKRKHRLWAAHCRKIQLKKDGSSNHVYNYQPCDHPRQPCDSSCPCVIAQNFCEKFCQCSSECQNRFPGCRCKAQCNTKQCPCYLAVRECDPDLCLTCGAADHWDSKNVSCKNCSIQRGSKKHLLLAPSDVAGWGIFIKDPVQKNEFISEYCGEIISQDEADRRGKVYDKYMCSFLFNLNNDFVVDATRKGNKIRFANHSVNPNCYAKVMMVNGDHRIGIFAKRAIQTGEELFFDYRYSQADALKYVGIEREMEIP

CCCc1cc(C)[nH]c(=O)c1CNC(=O)c1cc(-c2ccnc(N3CCN(C)CC3)c2)cc2c1cnn2C(C)C
active: inhibition [1] | Activity [2] | inhibition [3] | inhibition [4] | inhibition [5] | Activity [6]

CN1CC[C@H](c2c(O)cc(O)c3c(=O)cc(-c4ccccc4Cl)oc23)[C@H](O)C1
active: Activity [7] | Activity [8] | Activity [9] | Activity [10]
